In paper PMC3382646 (Journal of Computer-Aided Molecular Design, 2011):

Biological target: T1, Bovine pancreatic trypsin (Bos taurus, UniProt P00760)
T1 sequence (P00760 24-246): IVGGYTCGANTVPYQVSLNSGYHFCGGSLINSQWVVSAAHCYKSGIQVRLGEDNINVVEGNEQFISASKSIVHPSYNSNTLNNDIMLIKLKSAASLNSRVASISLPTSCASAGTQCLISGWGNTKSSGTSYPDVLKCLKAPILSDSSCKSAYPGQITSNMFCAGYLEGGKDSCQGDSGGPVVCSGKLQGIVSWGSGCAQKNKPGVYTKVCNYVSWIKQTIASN
Test: X-ray crystallography of fragments soaked into trypsin crystals
Settings: two-step soak, 24-48 h each, crystals in P212121, pH 5.8
Procedure, shortened: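 Crystals soaked in DMSO-derived fragment/cryoprotectant mix, then transferred to fresh mix. At least two crystals per soak, liquid-nitrogen cooled; synchrotron, 181 × 1° frames, 1–3 s. Automated processing, ligand placed in active-site density, manual rebuilding.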

Soaked fragment density: Yes
SMILES: NCc1cccc(N2CCCC2)c1 [CC 38513]
